Experimental data taken from ChEMBL document CHEMBL3244334, “Synthesis of pyridinium analogues of acetylcholine and their interactions with intestinal muscarinic receptors” (J Med Chem, 1979).
Calls of active or inactive are those of the source. The calls are words filed in the database; no cut-off is given here.

Assays:
[1] = (§1) Competitive antagonist activity at muscarinic acetylcholine receptor in guinea pig ileum assessed as inhibition of 1-(2-acetoxyethyl)pyridinium iodide-induced longitudinal muscle contraction administered 10 mins prior to 1-(2-acetoxyethyl)pyridinium iodide induction measured every 20 mins in presence of 10 uM competitive nicotinic antagonist hexamethonium chloride; assay type: tissue-based; settings: Cavia porcellus, read-out: pA2 (converted)
In short: (§2)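 Ileal muscle in 10 μM hexamethonium chloride. Tissue conditioned with a single antagonist dose for 10 min before cumulative dose-response curves to the pyridinium agonist. Points are means of equipotent agonist concentrations giving standard responses, from 6–8 experiments.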

[2] = system: Cavia porcellus; assay: as §1, with “Non-competitive” for “Competitive”, “contraction at 0.1 uM” for “contraction”; assay type: tissue-based; in short: as §2
[3] = as §1, with “acetyl-beta-methylcholine-induced” for “1-(2-acetoxyethyl)pyridinium iodide-induced”, “acetyl-beta-methylcholine” for “1-(2-acetoxyethyl)pyridinium iodide”; assay type: tissue-based; settings: Cavia porcellus, read-out: pA2 (converted)
In short: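 Ileal muscle was pretreated for 10 min with a single antagonist dose, then a cumulative acetyl-β-methylcholine concentration-response curve was run, with 10 μM hexamethonium chloride in the bath. Lachesine was the reference antagonist, run the same way. Rightward shift of the log concentration-response curves and any change in shape or maximum were assessed. Values are means ± SD.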

[4] = organism: Cavia porcellus; assay: Agonist activity at muscarinic acetylcholine receptor in guinea pig ileum assessed as longitudinal muscle contraction measured every 20 mins in absence of 10 uM competitive nicotinic antagonist hexamethonium chloride; assay type: tissue-based
In short: (§3)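 Isolated ileal muscle, cumulative agonist dose-response curves built every 20 min, read as contraction. pD2 derived; n = 15. Hexamethonium either left out of the bath or raised from 10 to 100 μM.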

[5] = organism: Cavia porcellus; assay: Agonist activity at muscarinic acetylcholine receptor in guinea pig ileum assessed as longitudinal muscle contraction measured every 20 mins in presence of 100 uM competitive nicotinic antagonist hexamethonium chloride; assay type: tissue-based; in short: as §3
[6] = organism: Cavia porcellus; assay: Agonist activity at muscarinic acetylcholine receptor in guinea pig ileum assessed as longitudinal muscle contraction measured every 20 mins in presence of 10 uM competitive nicotinic antagonist hexamethonium chloride; assay type: tissue-based
In short: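 Isolated ileal muscle in a bath with 10 μM hexamethonium chloride to block ganglionic stimulation. Cumulative concentration-response curves to the test agonist and to acetyl-β-methylcholine (reference agonist) were built alternately on one preparation every 20 min. pD₂ was derived from the curves, n = 15 per drug, means ± SD.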

[7] = organism: Cavia porcellus; assay: Agonist activity at muscarinic acetylcholine receptor in guinea pig ileum assessed as longitudinal muscle contraction measured every 20 mins in presence of 0.05 uM physostigmine; assay type: tissue-based
[8] = target: Acetylcholinesterase (Electrophorus electricus) (UniProt O42275); assay: Inhibition of electric eel acetylcholinesterase using acetylcholine as substrate at 3 x 10^-4 M relative to control
Chain of Acetylcholinesterase (Electrophorus electricus) (O42275 24-633 limits assumed): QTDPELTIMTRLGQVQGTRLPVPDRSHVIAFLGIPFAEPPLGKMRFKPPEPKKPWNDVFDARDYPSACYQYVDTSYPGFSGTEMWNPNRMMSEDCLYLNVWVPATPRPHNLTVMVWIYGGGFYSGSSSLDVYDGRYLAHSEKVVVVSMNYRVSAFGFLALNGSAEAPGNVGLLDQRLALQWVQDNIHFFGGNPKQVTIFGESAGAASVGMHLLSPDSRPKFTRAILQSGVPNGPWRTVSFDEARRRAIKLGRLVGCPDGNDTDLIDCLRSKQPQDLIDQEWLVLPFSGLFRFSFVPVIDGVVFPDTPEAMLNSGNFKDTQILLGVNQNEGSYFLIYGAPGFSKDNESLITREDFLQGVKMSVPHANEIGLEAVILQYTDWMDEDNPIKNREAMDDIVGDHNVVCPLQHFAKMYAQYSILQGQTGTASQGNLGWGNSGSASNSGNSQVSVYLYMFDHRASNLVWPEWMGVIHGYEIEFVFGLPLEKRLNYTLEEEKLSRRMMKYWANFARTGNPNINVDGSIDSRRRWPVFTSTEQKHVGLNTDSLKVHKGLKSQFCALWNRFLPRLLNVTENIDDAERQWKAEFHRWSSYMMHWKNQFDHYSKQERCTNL
In short: (§4)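 Electric eel AChE; substrate 1 mM ACh. Inhibition taken as the lowered rate of ACh decomposition, measured by pH-stat titration. Six experiments per value, reported as means ± SD.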

[9] = organism: Cavia porcellus; assay: Agonist activity at muscarinic acetylcholine receptor in guinea pig ileum assessed as longitudinal muscle contraction at 3 x 10^-4 M in presence of 10 uM competitive nicotinic antagonist hexamethonium chloride relative to control; assay type: tissue-based
[10] = Toxicity in NMRI mouse; assay type: organism-based; settings: in vivo
[11] = target: Acetylcholinesterase (Electrophorus electricus) (UniProt O42275); assay: Inhibition of electric eel acetylcholinesterase using acetylcholine as substrate at 10^-5 M relative to control; in short: as §4
[12] = organism: Cavia porcellus; assay: Agonist activity at muscarinic acetylcholine receptor in guinea pig ileum assessed as longitudinal muscle contraction at 10^-5 M in presence of 10 uM competitive nicotinic antagonist hexamethonium chloride relative to control; assay type: tissue-based
[13] = organism: Cavia porcellus; assay: Agonist activity at muscarinic acetylcholine receptor in guinea pig ileum assessed as longitudinal muscle contraction at 10^-6 M in presence of 10 uM competitive nicotinic antagonist hexamethonium chloride relative to control; assay type: tissue-based
[14] = target: Acetylcholinesterase (Electrophorus electricus) (UniProt O42275); settings: 10^-6 M
[15] = organism: Cavia porcellus; assay: Agonist activity at muscarinic acetylcholine receptor in guinea pig ileum assessed as longitudinal muscle contraction at 10^-4 in presence of 10 uM competitive nicotinic antagonist hexamethonium chloride relative to control; assay type: tissue-based
[16] = target: Acetylcholinesterase (Electrophorus electricus) (UniProt O42275); assay: Inhibition of electric eel acetylcholinesterase using acetylcholine as substrate at 3 x 10^-5 M relative to control; in short: as §4
[17] = target: Acetylcholinesterase (Electrophorus electricus) (UniProt O42275); assay: Inhibition of electric eel acetylcholinesterase using acetylcholine as substrate at 10^-3 M relative to control; in short: as §4
[18] = organism: Cavia porcellus; assay: Agonist activity at muscarinic acetylcholine receptor in guinea pig ileum assessed as longitudinal muscle contraction at 3 x 10^-5 M in presence of 10 uM competitive nicotinic antagonist hexamethonium chloride relative to control; assay type: tissue-based
[19] = organism: Cavia porcellus; assay: Agonist activity at muscarinic acetylcholine receptor in guinea pig ileum assessed as longitudinal muscle contraction at 10^-3 M in presence of 10 uM competitive nicotinic antagonist hexamethonium chloride relative to control; assay type: tissue-based

Structure (SMILES) | Kb [1] [µM] | Kb [3] [µM] | Activity [4] | Activity [5] | pD2 [6] | Activity [7] | LD50 [10] [µmol/kg] | also measured
CC[N+](C)(C)CCOC(=O)C(O)(c1ccccc1)c1ccccc1 [LACHESINE CHLORIDE] | 0.00219 | 0.0024 | – | – | – | – | – | inhibition [2]: Active
CC(=O)OC(C)C[N+](C)(C)C (configuration not stated) | – | – | Active | Active | 7.02 | Active | – | –
CC(=O)OCC[n+]1ccc(C(C)(C)C)cc1.[Br-] | 30.2 | 37.2 | – | – | – | – | 2000 | inhibition [8]: 66.2%; %max [9]: 0%; inhibition [11]: 32.3%; %max [12]: 0%
CC(=O)OCC[n+]1ccccc1 | – | – | Active | Active | 4.62 | Active | – | %max [13]: 0%; inhibition [14]: 23.9%; %max [15]: 89%
CC(=O)OCC[n+]1ccc(C)cc1.[Br-] | – | 372 | – | – | – | – | 2000 | inhibition [16]: 42.5%; inhibition [17]: 77.4%; %max [18]: 0%; %max [19]: 0%
